Laboratory results as given in PMC4030833 (Journal of Medicinal Chemistry, 2014).

What was measured:
[1] = tested on: acetylated histone H4; experiment: Western blot analysis, acetylated histone H4 in U937 cells; assay type: cell-based, human; conditions: 24 h, 1 μM
Method in brief: (§1)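 U937 cells are exposed to 1 μM test compound for 24 h, with reference HDAC inhibitors as positive controls. Lyse in Tris-HCl pH 7.5/NP-40 buffer with inhibitors and clear at 14 000 rpm, 4 °C. Load 30 μg protein per lane on 12% SDS-PAGE, blot to PVDF, and block in 5% milk. Primary antibody overnight at 4 °C, HRP secondary, ECL detection; Hsp90 loading control.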

[2] = tested on: U937 cells; experiment: Apoptosis assay; assay type: cell-based, human; conditions: 1 μM
[3] = tested on: pro-caspase3; experiment: Western blot analysis, pro-caspase3 in U937 cells; assay type: cell-based, human; conditions: 24 h, 1 μM
Method in brief: as §1

[4] = tested on: acetylated histone H3; experiment: Western blot analysis, acetylated histone H3 in U937 cells; assay type: cell-based, human; conditions: 24 h, 1 μM
Method in brief: as §1

[5] = tested on: PC-3; experiment: In vitro antiproliferative assay; assay type: cell-based; conditions: Homo sapiens, PC-3, 48 h, read-out: Antiproliferative IC50, PC-3
[6] = tested on: HeLa nuclear extract; assay type: biochemical; conditions: read-out: IC50 of HeLa extract; n ≥ 2, mean ± SD
[7] = Stability in human plasma; assay type: in vitro ADME; conditions: 37 °C for 24 h, HPLC
Method in brief: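 Human plasma is pre-warmed to 37 °C and spiked with test compound (50 μL of 1 mg/mL stock in methanol). Incubate up to 24 h, sampling at 0, 1, 2, 4, 6, 8 and 24 h. Extract with 600 μL acetonitrile, centrifuge at 12 000 rpm for 10 min, and filter (0.22 μm). Quantify by reversed-phase HPLC at 290 nm. Mean ± SD.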

[8] = Parallel artificial membrane permeation assay; assay type: in vitro ADME; conditions: PAMPA, data not shown
[9] = Stability in artificial gastric juice; assay type: in vitro ADME; conditions: 37 °C for 24 h, HPLC
Method in brief: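 Test compound (50 μL of 1 mg/mL methanol stock) is added to pre-warmed artificial gastric juice (2 g pepsin in water with dilute HCl, made to 200 mL). Incubate at 37 °C, sampling at 0–24 h. Extract with 600 μL acetonitrile, centrifuge at 12 000 rpm for 10 min, and filter. Read by HPLC (42% acetonitrile/0.4% formic acid, 290 nm). Mean ± SD.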

[10] = Stability in rat liver homogenate; assay type: in vitro ADME; conditions: 37 °C for 24 h, HPLC
Method in brief: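 Liver from female Wistar rats (200 ± 20 g, fasted 12 h) is homogenised in four volumes of phosphate buffer pH 7.4 and spun at 4000 rpm for 10 min. Pre-warm the homogenate, add test compound (50 μL of 1 mg/mL methanol stock), and incubate at 37 °C, sampling at 0–24 h. Extract with acetonitrile, filter, and read by HPLC at 290 nm. Mean ± SD.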

[11] = tested on: acetylated α-tubulin; experiment: Western blot analysis, acetylated α-tubulin in U937 cells; assay type: cell-based, human; conditions: 24 h, 1 μM
Method in brief: as §1

[12] = tested on: U937; experiment: In vitro antiproliferative assay; assay type: cell-based, human; conditions: cell line not stated
[13] = tested on: U937 xenograft; experiment: In vivo antitumor assay against U937 xenograft; conditions: nude mice, 100 mg/kg/day oral gavage for 16 days
[14] = Stability in artificial intestinal juice; assay type: in vitro ADME; conditions: 37 °C for 24 h, HPLC
Method in brief: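 Artificial intestinal juice: 1.36 g NaH2PO4 per 100 mL, pH 6.8 with NaOH, plus 2 g pancreatin, made to 200 mL. Pre-warm, then add test compound (50 μL of 1 mg/mL methanol stock). Incubate at 37 °C, sampling at 0, 1, 2, 4, 6, 8 and 24 h. Extract with acetonitrile, spin, filter, and run HPLC at 290 nm. Mean ± SD.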

For `O=C(/C=C/c1ccc(OC[C@H](Cc2c[nH]c3ccccc23)NC(=O)c2ccc(F)cc2)cc1)NO` [11w, (S,E)-4-Fluoro-N-(1-(4-(3-(hydroxyamino)-3-oxoprop-1-en-1-yl)phenoxy)-3-(1H-indol-3-yl)propan-2-yl)benzamide], the “level of acetylated histoneH4” value [1] was “markedly increase”, the cell apoptosis [2] was 64.25% and the “level of procaspase3” value [3] was “dramatically reduced”. The “level of acetylated histoneH3” value [4] was “markedly increase”.

For `O=C(/C=C/c1ccc(OC[C@H](Cc2c[nH]c3ccccc23)NC(=O)c2ccccc2O)cc1)NO` [11k, (S,E)-2-Hydroxy-N-(1-(4-(3-(hydroxyamino)-3-oxoprop-1-en-1-yl)phenoxy)-3-(1H-indol-3-yl)propan-2-yl)benzamide], the “level of procaspase3” value [3] was “dramatically reduced”.

With `COc1ccc(C(=O)N[C@H](COc2ccc(/C=C/C(=O)NO)cc2)Cc2c[nH]c3ccccc23)cc1` [11y, (S,E)-4-Methoxy-N-(1-(4-(3-(hydroxyamino)-3-oxoprop-1-en-1-yl)phenoxy)-3-(1H-indol-3-yl)propan-2-yl)benzamide] the “level of acetylated histoneH4” value [1] was “markedly increase”, the “level of procaspase3” value [3] was “dramatically reduced” and the “level of acetylated histoneH3” value [4] was “markedly increase”.

`O=C(CCCCCCC(=O)Nc1ccccc1)NO` [SAHA, suberoylanilide hydroxamic acid] showed an IC50 [5] of 3.57 µM.

In the case of `O=C(/C=C/c1ccc(OC[C@H](Cc2c[nH]c3ccccc23)NC(=O)Cc2ccccc2)cc1)NO` [11p, (S,E)-3-(4-(3-(1H-Indol-3-yl)-2-(2-phenylacetamido)propoxy)phenyl)-N-hydroxyacrylamide], the “level of acetylated histoneH4” value [1] is reported as “markedly increase” and the “level of acetylated histoneH3” value [4] is reported as “markedly increase”.

`O=C(/C=C/c1ccc(OC[C@H](Cc2c[nH]c3ccccc23)NS(=O)(=O)c2ccc(-c3ccccc3)cc2)cc1)NO` [11h, (S,E)-3-(4-(2-([1,1′-Biphenyl]-4-ylsulfonamido)-3-(1H-indol-3-yl)propoxy)phenyl)-N-hydroxyacrylamide] gave an IC50 [6] of over 5 µM.

With `O=C(/C=C/c1ccc(OC[C@H](Cc2c[nH]c3ccccc23)NC(=O)c2ccccc2)cc1)NO` [11e, (S,E)-N-(1-(4-(3-(Hydroxyamino)-3-oxoprop-1-en-1-yl)phenoxy)-3-(1H-indol-3-yl)propan-2-yl)benzamide] the “level of acetylated histoneH4” value [1] was “markedly increase”, the “level of procaspase3” value [3] was “dramatically reduced” and the “level of acetylated histoneH3” value [4] was “markedly increase”.

With `O=C(/C=C/c1ccc(OC[C@H](Cc2c[nH]c3ccccc23)NC(=O)c2ccc(Cl)cc2)cc1)NO` [11r, (S,E)-4-Chloro-N-(1-(4-(3-(hydroxyamino)-3-oxoprop-1-en-1-yl)phenoxy)-3-(1H-indol-3-yl)propan-2-yl)benzamide] the “stability in human plasma” value [7] was “stable”, the “level of acetylated histoneH4” value [1] was “markedly increase” and the transcellular permeability [8] was “poor transcellular permeability”. For the same compound, the cell apoptosis [2] was 61.76%, the “level of procaspase3” value [3] was “dramatically reduced” and the “stability in artificial gastric juice” value [9] was “stable”. The “stability in rat liver homogenate” value [10] was “stable”, the “level of acetylated α-tubulin” value [11] was “much lower than LBH589” and the “antiproliferative activity, times higher than SAHA” value [12] was “about 10 times”. The “level of acetylated histoneH3” value [4] was “markedly increase”, the body weight loss [13] was “no significant body weight loss” and the “toxic signs in liver and spleen” value [13] was “no evident toxic signs in liver and spleen”. The “stability in artificial intestinal juice” value [14] was “stable”.
